Results reported in ChEMBL document CHEMBL2429863, “Cytotoxic deoxybenzoins and diphenylethylenes from Arundina graminifolia” (J Nat Prod, 2013).

Tests used:
Assay type in all cases: functional, cell-based
NB-4 = test: Cytotoxicity against human NB4 cells after 48 hrs by MTT assay; conditions: NB-4, 48 h
In short: (§1)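 Tumor cells from ATCC, grown in RPMI1640 or DMEM with 10% FBS at 37 °C, 5% CO2. Adherent cells plated and allowed to attach 12 h; suspension cells seeded just before dosing at 1 × 10^5 cells/mL. Compounds at various concentrations in triplicate for 48 h; paclitaxel positive control. MTT added for 4 h at 37 °C, then lysis with 20% SDS–50% DMF; formazan read colorimetrically.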

[1] = Cytotoxicity against human SH-SY5Y cells after 48 hrs by MTT assay; in short: as §1
MCF7 = test: Cytotoxicity against human MCF7 cells after 48 hrs by MTT assay; conditions: MCF7, 48 h; in short: as §1
PC-3 = test: Cytotoxicity against human PC3 cells after 48 hrs by MTT assay; conditions: PC-3, 48 h; in short: as §1
A549 = test: Cytotoxicity against human A549 cells after 48 hrs by MTT assay; conditions: A549, 48 h; in short: as §1

Row | SMILES | IC50 (NB-4) | IC50 [1] | IC50 (MCF7) | IC50 (PC-3) | IC50 (A549)
1 | CC(C)CCC(=O)c1c(O)cc(CC(=O)c2ccccc2)cc1O | 2.1 µM | 3.2 µM | 5.5 µM | 6.8 µM | 5.2 µM
2 | COc1ccc(C(=O)Cc2cc(O)c(C(=O)CCC(C)C)c(O)c2)cc1 | > 10 µM | > 10 µM | > 10 µM | > 10 µM | > 10 µM
3 | CC(C)c1cc(=O)c2c(O)cc(CC(=O)c3ccccc3)cc2o1 | > 10 µM | > 10 µM | > 10 µM | > 10 µM | > 10 µM
4 | CC(=O)Oc1cc(CC(=O)c2ccccc2)cc2oc(C(C)C)cc(=O)c12 | > 10 µM | > 10 µM | > 10 µM | > 10 µM | > 10 µM
5 | OCCc1c(O)cc(/C=C/c2cc(O)cc(O)c2)cc1O | 5.5 µM | 7.8 µM | 6.4 µM | 5.6 µM | 8.1 µM
6 | COc1cc(/C=C/c2cc(O)cc(O)c2)cc(O)c1CCO | 3.3 µM | 4.5 µM | 5.3 µM | 2.2 µM | 6.5 µM
7 | COc1cc(/C=C/c2cc(O)c(CCO)c(O)c2)cc(OC)c1 | 4.8 µM | 6.2 µM | 5.9 µM | 8.7 µM | 5.5 µM
8 | COc1ccc(C(=O)Cc2cc(O)c3c(c2)OC(C)(C)CC3=O)cc1 | > 10 µM | > 10 µM | > 10 µM | > 10 µM | > 10 µM
9 | COc1ccc(C(=O)Cc2cc(OC)c3c(c2)OC(C)(C)CC3=O)cc1 | > 10 µM | > 10 µM | 8.5 µM | > 10 µM | 6.4 µM
10 | COc1ccc(C(=O)Cc2cc(O)c3c(c2)OCC(C)=CC3=O)cc1 | > 10 µM | > 10 µM | > 10 µM | > 10 µM | > 10 µM
11 | CC1=CC(=O)c2c(O)cc(CC(=O)c3ccc(O)cc3)cc2OC1 | 7.6 µM | 1.8 µM | 5.4 µM | 3.4 µM | 2.2 µM
12 | CC(=O)O[C@H]1C(=O)[C@@]2(C)[C@H]([C@H](OC(=O)c3ccccc3)[C@]3(O)C[C@H](OC(=O)[C@H](O)[C@@H](NC(=O)c4ccccc4)c4ccccc4)C(C)=C1C3(C)C)[C@]1(OC(C)=O)CO[C@@H]1C[C@@H]2O [PACLITAXEL] | – | 0.2 µM | – | – | –
